Values after ≈ are worked out from the molar mass of the structure shown. Active and inactive are the calls of the source. The rule behind the calls is not given here.
Experiments:
[1] = tested on: Mycolicibacterium smegmatis; assay: Ratio of IC50 for Mycobacterium smegmatis DprE1 Y321H mutant to IC50 for Mycobacterium smegmatis recombinant wild type DprE1
Method in brief: (§1)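 Recombinant M. smegmatis DprE1 (thioredoxin-6His fusion), wild type or Y321H, 75 nM. Enzyme was preincubated 30 min in FAD assay mix: 50 mM glycylglycine pH 8.5, 200 mM potassium glutamate, 10 μM FAD, 0.002% Brij-35, 2% DMSO. Reaction was started with 300 μM farnesylphosphoryl-β-D-ribofuranose, 0.01 mg/mL HRP and 50 μM amplex red at 25 °C.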

Cytochrome P450 2C9 = Cytochrome P450 2C9 (Homo sapiens, UniProt P11712); assay: Inhibition of CYP2C9 (unknown origin); assay type: ADME
Sequence of Cytochrome P450 2C9 (P11712 whole entry, canonical isoform): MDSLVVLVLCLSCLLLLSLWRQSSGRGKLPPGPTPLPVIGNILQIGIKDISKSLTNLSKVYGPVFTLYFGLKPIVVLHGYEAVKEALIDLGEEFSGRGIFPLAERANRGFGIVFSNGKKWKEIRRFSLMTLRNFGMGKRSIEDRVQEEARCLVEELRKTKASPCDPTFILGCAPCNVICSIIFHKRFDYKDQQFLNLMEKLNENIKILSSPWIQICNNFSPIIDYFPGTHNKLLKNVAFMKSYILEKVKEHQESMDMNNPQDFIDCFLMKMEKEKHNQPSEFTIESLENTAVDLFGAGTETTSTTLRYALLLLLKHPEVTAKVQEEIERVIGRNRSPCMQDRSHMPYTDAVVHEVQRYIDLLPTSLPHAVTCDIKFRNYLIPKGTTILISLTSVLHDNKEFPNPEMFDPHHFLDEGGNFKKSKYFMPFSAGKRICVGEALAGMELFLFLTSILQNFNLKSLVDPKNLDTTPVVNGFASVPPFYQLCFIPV
Method in brief: (§2)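 CYP inhibition IC50 measured on isoforms CYP3A4, CYP2D6, CYP2C9, CYP2C19 and CYP1A2.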

[2] = tested on: Mycobacterium tuberculosis; assay: Antimycobacterial activity against Mycobacterium tuberculosis over expressing TopA after 5 days by standard microdilution method; assay type: functional; conditions: 120 h
[3] = tested on: Mycobacterium tuberculosis; assay: Antimycobacterial activity against Mycobacterium tuberculosis expressing GFP assessed as change bacterial morphology at 30 uM after 5 to 7 days; assay type: functional, organism-based
Method in brief: (§3)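 GFP-expressing Mtb was grown several days in a microfluidic device with 7H9 flow medium. Compound at 30 μM was then flowed in from t = 118 h to t = 284 h, then washed out. Phase and GFP time-lapse images were taken at 1 h intervals to follow growth rate, morphology and lysis of single cells and microcolonies.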

[4] = Inhibition of Mycobacterium smegmatis DprE1 Y321H mutant using farnesylphosphoryl-beta-D-ribofuranose as substrate assessed as conversion of amplex red to resorufin after 30 mins; parameters: species or system Mycolicibacterium smegmatis; method in brief: as §1
[5] = tested on: Mycobacterium tuberculosis; assay: Antimycobacterial activity against Mycobacterium tuberculosis H37Rv under hypoxic condition after 6 days by resazurin assay; assay type: functional; conditions: 144 h
Streptococcus pneumoniae = assay: Antimicrobial activity against Streptococcus pneumoniae ARC548 at 100 uM; assay type: functional, organism-based
Method in brief: (§4)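 Nonmycobacterial panel of Candida albicans, Gram-negative and Gram-positive pathogens.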

Klebsiella pneumoniae = assay: Antimicrobial activity against Klebsiella pneumoniae ARC1865 at 100 uM; assay type: functional, organism-based; method in brief: as §4
Haemophilus influenzae [6] = assay: Antimicrobial activity against Haemophilus influenzae ARC158 at 100 uM; assay type: functional, organism-based; method in brief: as §4
[7] = tested on: Mycobacterium tuberculosis; assay: Antimycobacterial activity against Mycobacterium tuberculosis expressing GFP assessed as reduction of bacterial growth rate at 30 uM after 5 to 7 days; assay type: functional, organism-based; method in brief: as §3
[8] = tested on: Mycobacterium tuberculosis; assay: Antimycobacterial activity against Mycobacterium tuberculosis over expressing InhA after 5 days by standard microdilution method; assay type: functional; conditions: 120 h
[9] = tested on: Mycobacterium tuberculosis; assay: Antimycobacterial activity against Mycobacterium tuberculosis H37Rv at >MIC after 21 to 28 days; assay type: functional
[10] = tested on: Mycolicibacterium smegmatis; assay: Binding affinity to Mycobacterium smegmatis recombinant DprE1 assessed as half life
Method in brief: (§5)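 Progress curves (fluorescence vs time) recorded at several inhibitor concentrations with 75 nM Msm DprE1 in the FAD/HRP/Amplex Red coupled assay, pH 8.5, 25 °C. A single-step reversible slow-binding model was fitted globally, with vs and vi fitted per concentration and koff and Kiapp shared. Half-life and residence time were derived from koff.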

Escherichia coli [11] = assay: Antimicrobial activity against Escherichia coli ARC523 at 100 uM; assay type: functional, organism-based; method in brief: as §4
[12] = tested on: Mycobacterium tuberculosis; assay: Antimycobacterial activity against Mycobacterium tuberculosis expressing GFP assessed as bacterial lysis at 30 uM after 5 to 7 days measured after drug washout; assay type: functional, organism-based; method in brief: as §3
[13] = tested on: Mycobacterium tuberculosis; assay: Antimycobacterial activity against Mycobacterium tuberculosis over expressing PimA after 5 days by standard microdilution method; assay type: functional; conditions: 120 h
Cytochrome P450 1A2 = target: T1, Cytochrome P450 1A2 (Homo sapiens, UniProt P05177); assay: Inhibition of CYP1A2 (unknown origin); assay type: ADME; method in brief: as §2
T1 sequence (P05177 whole entry): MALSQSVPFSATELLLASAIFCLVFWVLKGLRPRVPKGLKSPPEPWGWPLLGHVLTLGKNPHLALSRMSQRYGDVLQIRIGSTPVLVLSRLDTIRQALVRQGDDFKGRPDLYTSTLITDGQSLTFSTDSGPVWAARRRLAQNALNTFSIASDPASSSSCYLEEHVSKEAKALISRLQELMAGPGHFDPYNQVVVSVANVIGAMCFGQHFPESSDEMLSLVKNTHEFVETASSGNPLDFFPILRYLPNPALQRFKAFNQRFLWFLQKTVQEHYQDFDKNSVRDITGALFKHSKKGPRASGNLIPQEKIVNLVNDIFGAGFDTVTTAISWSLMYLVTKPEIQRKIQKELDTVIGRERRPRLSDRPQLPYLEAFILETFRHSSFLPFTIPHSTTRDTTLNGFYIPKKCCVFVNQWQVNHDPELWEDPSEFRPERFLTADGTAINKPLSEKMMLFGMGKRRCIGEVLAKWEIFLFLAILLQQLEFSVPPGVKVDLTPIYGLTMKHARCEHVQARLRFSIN

[14] = Intrinsic clearance in rat cryopreserved hepatocytes assessed per 10^6 cells at 1 uM up to 120 mins by LC-MS/MS analysis; assay type: ADME, cell-based, Hepatocyte; conditions: read-out: CLH
[15] = Solubility of the compound in 0.1 M phosphate buffer at pH 7.4 after 24 hrs by UV and MS analysis; assay type: physicochemical
Staphylococcus aureus = assay: Antimicrobial activity against Staphylococcus aureus ARC517 at 100 uM; assay type: functional, organism-based; method in brief: as §4
[16] = tested on: Mycobacterium tuberculosis; assay: Antimycobacterial activity against Mycobacterium tuberculosis H37Rv after 5 days by standard microdilution method; assay type: functional; conditions: 120 h
[17] = tested on: Mycobacterium tuberculosis; assay: Antimycobacterial activity against Mycobacterium tuberculosis over expressing DprE1 after 5 days by standard microdilution method; assay type: functional; conditions: 120 h
Pseudomonas aeruginosa [18] = assay: Antimicrobial activity against Pseudomonas aeruginosa ARC546 at 100 uM; assay type: functional, organism-based; method in brief: as §4
[19] = tested on: Mycolicibacterium smegmatis; assay: Antimicrobial activity against Mycobacterium smegmatis ATCC 607 at 100 uM; assay type: functional, organism-based
[20] = tested on: Mycolicibacterium smegmatis; assay: Antimicrobial activity against Mycobacterium smegmatis mc2155 at 100 uM; assay type: functional, organism-based; conditions: str. MC2 155
[21] = Permeability of the compound from basolateral to apical side in human Caco2 cells; assay type: ADME, cell-based; conditions: Caco-2, read-out: permeability
[22] = Fraction unbound in human plasma at 20 uM after 18 hrs by equilibrium dialysis method; assay type: ADME, cell-free
Cytochrome P450 2D6 = Cytochrome P450 2D6 (Homo sapiens, UniProt P10635); assay: Inhibition of CYP2D6 (unknown origin); assay type: ADME; method in brief: as §2
Sequence of Cytochrome P450 2D6 (P10635 whole entry): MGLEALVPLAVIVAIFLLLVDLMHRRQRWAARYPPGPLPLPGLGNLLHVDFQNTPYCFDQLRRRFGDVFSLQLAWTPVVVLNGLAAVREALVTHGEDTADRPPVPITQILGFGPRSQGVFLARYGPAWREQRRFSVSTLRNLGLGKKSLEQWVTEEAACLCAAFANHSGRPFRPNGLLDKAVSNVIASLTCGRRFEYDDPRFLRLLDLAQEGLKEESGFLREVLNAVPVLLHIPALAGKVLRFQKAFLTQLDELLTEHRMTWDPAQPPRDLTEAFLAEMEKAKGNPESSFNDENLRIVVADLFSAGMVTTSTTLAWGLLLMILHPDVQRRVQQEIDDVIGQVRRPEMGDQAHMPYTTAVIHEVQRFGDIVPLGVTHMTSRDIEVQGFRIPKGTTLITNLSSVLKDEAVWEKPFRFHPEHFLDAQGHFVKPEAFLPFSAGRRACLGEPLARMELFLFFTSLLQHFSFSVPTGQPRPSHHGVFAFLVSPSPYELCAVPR

[23] = Permeability of the compound from apical to basolateral side in human Caco2 cells; assay type: ADME, cell-based; conditions: Caco-2, read-out: permeability
[24] = tested on: Mycolicibacterium smegmatis; assay: Binding affinity to Mycobacterium smegmatis recombinant DprE1 assessed as dissociation constant; method in brief: as §5
Pseudomonas aeruginosa [25] = assay: Antimicrobial activity against Pseudomonas aeruginosa ARC545 at 100 uM; assay type: functional, organism-based; method in brief: as §4
Haemophilus influenzae [26] = assay: Antimicrobial activity against Haemophilus influenzae ARC446 at 100 uM; assay type: functional, organism-based; method in brief: as §4
[27] = tested on: Mycolicibacterium smegmatis; assay: Binding affinity to Mycobacterium smegmatis recombinant DprE1 assessed as residence time; method in brief: as §5
Cytochrome P450 2C19 = Cytochrome P450 2C19 (Homo sapiens, UniProt P33261); assay: Inhibition of CYP2C19 (unknown origin); assay type: ADME; method in brief: as §2
Sequence of Cytochrome P450 2C19 (P33261 whole entry): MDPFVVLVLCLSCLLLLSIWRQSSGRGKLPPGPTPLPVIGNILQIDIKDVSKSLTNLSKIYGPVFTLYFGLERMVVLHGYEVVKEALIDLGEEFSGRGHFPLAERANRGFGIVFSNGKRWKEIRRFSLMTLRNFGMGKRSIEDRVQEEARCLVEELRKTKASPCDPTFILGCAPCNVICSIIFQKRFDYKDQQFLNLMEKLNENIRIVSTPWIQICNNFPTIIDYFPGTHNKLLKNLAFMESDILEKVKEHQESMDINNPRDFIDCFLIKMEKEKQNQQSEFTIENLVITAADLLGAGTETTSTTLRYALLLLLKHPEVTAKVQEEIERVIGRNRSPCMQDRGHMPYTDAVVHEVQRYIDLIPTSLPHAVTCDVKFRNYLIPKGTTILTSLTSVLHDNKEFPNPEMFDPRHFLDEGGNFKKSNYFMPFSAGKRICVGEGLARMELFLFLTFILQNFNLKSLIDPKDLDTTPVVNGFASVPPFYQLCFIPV

[28] = Cytotoxicity against human A549 cells after 72 hrs by resazurin based fluorescence assay; assay type: cell-based; conditions: read-out: MIC
Method in brief: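 Cytotoxicity read as MMIC, the MIC on the A549 cell line.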

Candida albicans = assay: Antimicrobial activity against Candida albicans ARC527 at 100 uM; assay type: functional, organism-based; method in brief: as §4
[29] = Octanol-water partition coefficient, log D of the compound by shake-flask method; assay type: physicochemical
Escherichia coli [30] = assay: Antimicrobial activity against Escherichia coli ARC524 at 100 uM; assay type: functional, organism-based; method in brief: as §4
[31] = Intrinsic clearance in human liver microsomes at 1 uM up to 30 mins by LC-MS/MS analysis; assay type: ADME; conditions: read-out: CLH
[32] = Inhibition of Mycobacterium smegmatis recombinant DprE1 using farnesylphosphoryl-beta-D-ribofuranose as substrate assessed as conversion of amplex red to resorufin after 30 mins; parameters: species or system Mycolicibacterium smegmatis
Method in brief: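 Msm DprE1 (thioredoxin-6His fusion of Msm Rv3790) at 75 nM, preincubated 30 min with 10 μM FAD. Buffer: 50 mM glycylglycine pH 8.5, 200 mM potassium glutamate, 0.002% Brij-35, 2% DMSO, 25 °C. Started with 300 μM farnesylphosphoryl-β-D-ribofuranose, 0.01 mg/mL HRP and 50 μM Amplex Red.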

[33] = tested on: Mycolicibacterium smegmatis; assay: Time dependent inhibition of Mycobacterium smegmatis recombinant DprE1 using farnesylphosphoryl-beta-D-ribofuranose as substrate assessed as conversion of amplex red to resorufin at 4.6 to 3333 nM
Method in brief: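 Coupled fluorescence assay at 25 °C with 75 nM recombinant Msm DprE1 (wild type or Y321H) in 50 mM glycylglycine pH 8.5, 200 mM potassium glutamate, 10 μM FAD, 0.002% Brij-35, 2% DMSO. Enzyme preincubated 30 min, then started with 300 μM FPR, HRP and 50 μM Amplex Red. Progress curves followed over 0−40 min, with background subtracted.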

[34] = tested on: Mycobacterium tuberculosis; assay: Antimycobacterial activity against Mycobacterium tuberculosis H37Rv infected in human THP1 cells after 7 days; assay type: functional, organism-based; conditions: THP-1
Cytochrome P450 3A4 = Cytochrome P450 3A4 (Homo sapiens, UniProt P08684); assay: Inhibition of CYP3A4 (unknown origin); assay type: ADME; method in brief: as §2
Sequence of Cytochrome P450 3A4 (P08684 whole entry): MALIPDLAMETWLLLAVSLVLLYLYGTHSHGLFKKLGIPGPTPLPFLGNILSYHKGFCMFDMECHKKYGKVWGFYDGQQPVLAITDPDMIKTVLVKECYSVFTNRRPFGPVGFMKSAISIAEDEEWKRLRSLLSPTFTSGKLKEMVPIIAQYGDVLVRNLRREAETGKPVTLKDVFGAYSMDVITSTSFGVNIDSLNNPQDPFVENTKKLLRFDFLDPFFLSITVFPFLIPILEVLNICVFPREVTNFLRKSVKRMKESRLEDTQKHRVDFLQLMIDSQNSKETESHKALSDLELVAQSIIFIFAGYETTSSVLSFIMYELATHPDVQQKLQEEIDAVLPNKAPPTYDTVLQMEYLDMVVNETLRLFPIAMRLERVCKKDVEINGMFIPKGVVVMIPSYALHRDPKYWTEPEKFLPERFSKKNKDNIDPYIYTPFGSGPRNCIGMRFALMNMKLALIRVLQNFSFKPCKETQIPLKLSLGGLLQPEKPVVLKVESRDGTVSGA

## Cn1ncc(C(=O)N2CCC(Nc3cc(=O)[nH]c4ccc(F)cc34)CC2)c1Cl
[1]
  fold change (FC): 111
Cytochrome P450 2C9
  INH: > 30 µM
[2]
  MIC: 0.8 µM (≈ 0.323 µg/mL)
[3]
  Activity: Active
[4]
  IC50: 9.47 µM
[5]
  IC80: > 100 µM
Streptococcus pneumoniae
  Activity: inactive
Klebsiella pneumoniae
  Activity: inactive
Haemophilus influenzae [6]
  Activity: inactive
[7]
  Activity: Active
[8]
  MIC: 1.6 µM (≈ 0.646 µg/mL)
[9]
  MBC: 3.1 µM (≈ 1.25 µg/mL)
[10]
  T1/2: 1.38 h
Escherichia coli [11]
  Activity: inactive
[12]
  Activity: Active
[13]
  MIC: 1.6 µM (≈ 0.646 µg/mL)
Cytochrome P450 1A2
  INH: > 30 µM
[14]
  hepatocyte CLint at 1 µM: 5.6 µL/min/1e6 cells
[15]
  solubility at 24 h: 105 µM (≈ 42.4 µg/mL)
Staphylococcus aureus
  Activity: inactive
[16]
  MIC: 1.56 µM (≈ 0.63 µg/mL)
[17]
  MIC: 100 µM (≈ 40.4 µg/mL)
Pseudomonas aeruginosa [18]
  Activity: inactive
[19]
  Activity: inactive
[20]
  Activity: inactive
[21]
  Papp B→A: 13 ×10⁻⁶ cm/s
[22]
  fraction unbound at 18 h, 20 µM: 0.4
Cytochrome P450 2D6
  INH: > 30 µM
[23]
  Papp A→B: 0.6 ×10⁻⁶ cm/s
[24]
  Kdiss: 0.00012 s⁻¹
Pseudomonas aeruginosa [25]
  Activity: inactive
Haemophilus influenzae [26]
  Activity: inactive
[27]
  TIME: 1.98 h
Cytochrome P450 2C19
  INH: > 30 µM
[28]
  MCC at 72 h: > 200 µM
Candida albicans
  Activity: inactive
[29]
  logD: 2
Escherichia coli [30]
  Activity: inactive
[31]
  microsomal CLint at 1 µM: < 4.8 µL/min/mg
[32]
  IC50: 0.005 µM
[33]
  inhibition: Active
[34]
  Activity: Active
Cytochrome P450 3A4
  INH: > 30 µM
